Among the data in ChEMBL document CHEMBL1770116, “Glycoglycerolipid analogues inhibit PKC translocation to the plasma membrane and downstream signaling pathways in PMA-treated fibroblasts and human glioblastoma cells, U87MG” (Eur J Med Chem, 2011) are inhibition, Activity and IC50 values, retold here.

Experiment [1] addresses T1, Protein kinase C (PKC) (Homo sapiens) (UniProt O94806+P41743+P17252+P05129+Q05655+P05771+Q05513+Q02156+P24723+Q15139+Q04759). In words: Inhibition of PKC activation in PMA-treated human fibroblasts assessed as decrease in Raf phosphorylation at 2 uM pretreated for 1 hr followed by 15 mins challenged with PMA by Western blot/densitometric analysis. In short, it runs like this:
(§1)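 Primary human dermal fibroblasts, 5 × 10^5 cells seeded in DMEM/10% FBS; after 24 h, compound (ethanol vehicle) in 10% FBS DMEM for 1 h at 37 °C, then 100 nM PMA for 15 min. Controls received 0.005% ethanol ± PMA. Cells sonicated; 25 µg total lysate run on 10% SDS-PAGE, blotted to PVDF and probed with phospho-specific antibodies; densitometry.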
On the technique in general: In western blotting, separated proteins are transferred to a membrane and probed.

For experiment [2], the target named is T1, Protein kinase C (PKC) (Homo sapiens). In words: Inhibition of PKC activation in PMA-treated human fibroblasts assessed as inhibition of translocation to plasma membrane at 0.2 uM pretreated for 1 hr followed by 15 mins challenged with PMA by Western blot/densitometric analysis. In short, it runs like this: (§2)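 Primary human dermal fibroblasts in 10% FBS DMEM, pretreated 1 h at 37 °C with compound (ethanol vehicle, 0.2–2 range), then 100 nM PMA for 15 min. Controls received 0.005% ethanol ± PMA. 10 µg membrane protein on 10% SDS-PAGE/PVDF, probed with anti-PKC; densitometry. IC50 derived from the inhibition curve.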

The nature of experiment [3]: Antitumor activity against human U87MG cells assessed as reduction in [3H]thymidine incorporation at 2 uM after 24 hrs by beta counting. The format is functional, U-87MG ATCC. Further details: scale not given: the % may be the effect or the level left. In short, it runs like this:
(§3)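 [3H]thymidine incorporation in U87MG cells: 4 × 10^4 cells plated, treated 24 h or 48 h; […] [3H]thymidine added for final 4 h at 37 °C; radioactivity counted in trichloroacetic acid-insoluble material by β-counter. Means ± S.D. of four experiments.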

The target of experiment [4] is T1, Protein kinase C (PKC) (Homo sapiens). In words: Inhibition of PKC activation in PMA-treated human fibroblasts assessed as inhibition of translocation to plasma membrane at 2 uM pretreated for 1 hr followed by 15 mins challenged with PMA by Western blot/densitometric analysis. The procedure, abridged:
as §2

Experiment [5] has the same target. In words: Inhibition of PKC activation in PMA-treated human fibroblasts assessed as decrease in MEK phosphorylation at 2 uM pretreated for 1 hr followed by 15 mins challenged with PMA by Western blot/densitometric analysis. The procedure, abridged:
as §1

For experiment [6], the system named is U-87 MG. Description: Inhibition of human U87MG cell migration at 2 uM pretreated for 48 hrs measured after 6 to 30 hrs of scratching by scratch migration assay relative to control. The format is functional, cell-based. The conditions noted are these: U-87MG ATCC. The procedure, abridged:
(§4)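 U87MG cells (8 × 10^4) pretreated 48 h in 10% FBS DMEM, ethanol-only controls. Wound width photographed under phase contrast at 0, 6, 24 and 30 h post-scratch.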

The subject of experiment [7] is U-87 MG. Description: Inhibition of human U87MG cell migration assessed as reduction in wound size at 2 uM pretreated for 48 hrs measured after 30 hrs of scratching by scratch migration assay relative to control. The format is functional, U-87MG ATCC. In short, it runs like this:
as §4

Experiment [8] is described as follows: Antitumor activity against human U87MG cells assessed as reduction in [3H]thymidine incorporation at 2 uM after 48 hrs by beta counting. In kind it is functional, U-87MG ATCC. Also noted: scale not given: the % may be the effect or the level left. In short, it runs like this: as §3
(Uptake of a labelled nucleoside into DNA is a usual measure of proliferation.)

Experiment [9] deals with T1, Protein kinase C (PKC) (Homo sapiens). In words: Inhibition of PKC activation in PMA-treated human fibroblasts assessed as decrease in ERK1/2 phosphorylation at 2 uM pretreated for 1 hr followed by 15 mins challenged with PMA by Western blot/densitometric analysis. In short, it runs like this:
as §1

Experiment [10] in a line: Suppression of PKC delta mRNA expression in PMA-treated human fibroblasts at 2 uM pretreated for 1 hr followed by 15 mins challenged with PMA by RT-PCR analysis. In kind it is functional, cell-based. The note with it: Fibroblast. The procedure, abridged: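 Fibroblasts pretreated 1 h, then 100 nM PMA for 15 min. RNA taken for real-time PCR of PKCα and PKCδ with SYBR Green and 0.2 µM primers. Cycling: 95 °C for 3 min, then 40 cycles of 95 °C 10 s / 58 °C 30 s; specificity checked by melting curve. Means ± S.D. of four experiments, Student's t-test.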

Experiment [11] deals with T1, Protein kinase C (PKC) (Homo sapiens). In words: Inhibition of PKC activation in human U87MG cells assessed as inhibition of translocation to plasma membrane at 2 uM after 24 hrs by Western blot/densitometric analysis. The note with it: U-87MG ATCC. The format is cell-based. In short, it runs like this: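 U87MG cells (4 × 10^5) cultured in DMEM high glucose/10% FBS, treated 24 h at 37 °C; controls received 0.005% ethanol. Means ± S.D. of three experiments, Student's t-test.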

In a further experiment the target is Protein kinase C (PKC). Description: Inhibition of PKC activation in PMA-treated human fibroblasts assessed as inhibition of translocation to plasma membrane cells pretreated for 1 hr followed by 15 mins challenged with PMA by Western blot/densitometric analysis. In short, it runs like this:
as §2

Experiment [12] concerns the target T1, Protein kinase C (PKC) (Homo sapiens). Description: Inhibition of PKC activation in PMA-treated human fibroblasts assessed as decrease in FAK phosphorylation at 2 uM pretreated for 1 hr followed by 15 mins challenged with PMA by Western blot/densitometric analysis. In short, it runs like this:
as §1

The structures appear in SMILES notation. Active and inactive are the calls of the source. The calls are words filed in the database; no cut-off is given here.

What is called inhibition is the share of the control response that was lost under treatment. Broadly, the IC50 is the concentration needed to halve the response being measured. On to `CC(C)CC(=O)OC[C@H]1O[C@@H](OC(CO)CO)[C@H](O)[C@@H](O)[C@H]1O`, for which the inhibition entry (in experiment [1]; in experiment [5]; with U-87 MG [6]; in experiment [9]; in experiment [12]) was “Active” in each case. Also, the results for the inhibition in [2], in experiment [4] and in experiment [11] were 23%, 99% and 58%, respectively. The Activity in [3] was 25%; in [8] it was 30%. For the same compound, the inhibition at 2 µM with U-87 MG [7] is 16%. Also, in experiment [10], the result was Active. The IC50 at Protein kinase C (PKC) turned out to be 480 nM.

Take `CCCCCC(=O)OC[C@H]1O[C@@H](OC(CO)CO)[C@H](O)[C@@H](O)[C@H]1O`: the inhibition in [2] was 35%; in [4], 64%.

As for `CCCCCCCCCC(=O)OC[C@H]1O[C@@H](OC(CO)CO)[C@H](O)[C@@H](O)[C@H]1O`, the inhibition result in [11] is “inactive”.

For `OCC(CO)O[C@@H]1O[C@H](CO)[C@H](O)[C@H](O)[C@H]1O`, the inhibition in experiment [2] is 27%; in experiment [4] it was 50%.

Consider `O=C(CC1CCCCC1)OC[C@H]1O[C@@H](OC(CO)CO)[C@H](O)[C@@H](O)[C@H]1O`, for which the inhibition is 38% in experiment [2] and 52% in experiment [4].
